From publication PMC7854449 (Advances in Therapy, 2020)

Legend:
[1] = Multiple-dose pharmacokinetics of OW s.c. semaglutide, plasma, LC-MS/MS; type: in vivo, healthy Chinese subjects
Summary of the method: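 Healthy Chinese adults (18–55 y, BMI 20.0–24.9 kg/m2) got s.c. abdominal injections weekly for 13 weeks, starting at 0.25 mg and escalating every 4 weeks to 0.5 or 1.0 mg. Plasma was sampled frequently after the first and last doses, plus pre-dose in weeks 4, 8 and 11, and assayed by LC–MS/MS. Values below LLOQ were imputed. Non-compartmental linear trapezoidal AUC0–168 h used actual times. Ratios came from a log-scale linear model (dose group fixed) with 95% CI. Racc,DC = (AUCSS/last dose)/(AUCSD/0.25 mg).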

[2] = Safety and tolerability: treatment-emergent adverse events; type: in vivo, healthy Chinese subjects; settings: 13 weeks; for AEs leading to withdrawal, % (proportion of subjects) / AEs leading to withdrawal, E (number of events) / AEs leading to withdrawal, N (number of subjects) / AEs, % (proportion of subjects) / AEs, E (number of events) / AEs, N (number of subjects) / AEs, outcome not recovered/not resolved, % (proportion of subjects) / AEs, outcome not recovered/not resolved, E (number of events) / AEs, outcome not recovered/not resolved, N (number of subjects) / AEs, outcome recovered/resolved, % (proportion of subjects) / AEs, outcome recovered/resolved, E (number of events) / AEs, outcome recovered/resolved, N (number of subjects) / AEs, outcome recovering/resolving, % (proportion of subjects) / AEs, outcome recovering/resolving, E (number of events) / AEs, outcome recovering/resolving, N (number of subjects) / AEs, severity mild, % (proportion of subjects) / AEs, severity mild, E (number of events) / AEs, severity mild, N (number of subjects) / AEs, severity moderate, % (proportion of subjects) / AEs, severity moderate, E (number of events) / AEs, severity moderate, N (number of subjects) / AEs, severity severe, % (proportion of subjects) / AEs, severity severe, E (number of events) / AEs, severity severe, N (number of subjects) / Serious AEs, % (proportion of subjects) / Serious AEs, E (number of events) / Serious AEs, N (number of subjects): 12 subjects
Summary of the method: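 This was a single-centre, randomised trial in 36 healthy Chinese adults, 12 per arm, double-blind within dose level, with placebo arms pooled. Test compound or matching placebo was injected s.c. in the abdomen once weekly for 13 weeks, escalating every 4 weeks to 0.5 or 1.0 mg. Treatment-emergent AEs were untoward occurrences after the first dose and before the follow-up visit, counted as subjects and events.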

[3] = cited from earlier work

CC[C@H](C)[C@H](NC(=O)[C@H](Cc1ccccc1)NC(=O)[C@H](CCC(=O)O)NC(=O)[C@H](CCCCNC(=O)COCCOCCNC(=O)COCCOCCNC(=O)CC[C@H](NC(=O)CCCCCCCCCCCCCCCCC(=O)O)C(=O)O)NC(=O)[C@H](C)NC(=O)[C@H](C)NC(=O)[C@H](CCC(N)=O)NC(=O)CNC(=O)[C@H](CCC(=O)O)NC(=O)[C@H](CC(C)C)NC(=O)[C@H](Cc1ccc(O)cc1)NC(=O)[C@H](CO)NC(=O)[C@H](CO)NC(=O)[C@@H](NC(=O)[C@H](CC(=O)O)NC(=O)[C@H](CO)NC(=O)[C@@H](NC(=O)[C@H](Cc1ccccc1)NC(=O)[C@@H](NC(=O)CNC(=O)[C@H](CCC(=O)O)NC(=O)C(C)(C)NC(=O)[C@@H](N)Cc1cnc[nH]1)[C@@H](C)O)[C@@H](C)O)C(C)C)C(=O)N[C@@H](C)C(=O)N[C@@H](Cc1c[nH]c2ccccc12)C(=O)N[C@@H](CC(C)C)C(=O)N[C@H](C(=O)N[C@@H](CCCNC(=N)N)C(=O)NCC(=O)N[C@@H](CCCNC(=N)N)C(=O)NCC(=O)O)C(C)C [semaglutide, Semaglutide]
Racc,DC (dose-corrected accumulation ratio) ([1]; OW s.c. dosing, both dose groups): approximately 2 | treatment ratio (1.0 mg/0.5 mg) for Cmax,SS ([1]; [95% CI], dose proportionality): 1.94 [1.74; 2.16] | treatment ratio (1.0 mg/0.5 mg) for AUC0–168 h,SS ([1]; linear normal model on log-transformed values, [95% CI], dose proportionality): 1.99 [1.78; 2.23] | AEs leading to withdrawal, % (proportion of subjects) ([2]; OW s.c. 0.5 mg): 0% | AEs leading to withdrawal, E (number of events) ([2]; OW s.c. 0.5 mg): 0 | AEs leading to withdrawal, N (number of subjects) ([2]; OW s.c. 0.5 mg): 0 | AEs, % (proportion of subjects) ([2]; OW s.c. 0.5 mg): 83% | AEs, E (number of events) ([2]; OW s.c. 0.5 mg): 44 | AEs, N (number of subjects) ([2]; OW s.c. 0.5 mg): 10 | AEs, outcome not recovered/not resolved, % (proportion of subjects) ([2]; OW s.c. 0.5 mg): 0% | AEs, outcome not recovered/not resolved, E (number of events) ([2]; OW s.c. 0.5 mg): 0 | AEs, outcome not recovered/not resolved, N (number of subjects) ([2]; OW s.c. 0.5 mg): 0 | AEs, outcome recovered/resolved, % (proportion of subjects) ([2]; OW s.c. 0.5 mg): 83% | AEs, outcome recovered/resolved, E (number of events) ([2]; OW s.c. 0.5 mg): 44 | AEs, outcome recovered/resolved, N (number of subjects) ([2]; OW s.c. 0.5 mg): 10 | AEs, outcome recovering/resolving, % (proportion of subjects) ([2]; OW s.c. 0.5 mg): 0% | AEs, outcome recovering/resolving, E (number of events) ([2]; OW s.c. 0.5 mg): 0 | AEs, outcome recovering/resolving, N (number of subjects) ([2]; OW s.c. 0.5 mg): 0 | AEs, severity mild, % (proportion of subjects) ([2]; OW s.c. 0.5 mg): 83% | AEs, severity mild, E (number of events) ([2]; OW s.c. 0.5 mg): 44 | AEs, severity mild, N (number of subjects) ([2]; OW s.c. 0.5 mg): 10 | AEs, severity moderate, % (proportion of subjects) ([2]; OW s.c. 0.5 mg): 0% | AEs, severity moderate, E (number of events) ([2]; OW s.c. 0.5 mg): 0 | AEs, severity moderate, N (number of subjects) ([2]; OW s.c. 0.5 mg): 0 | AEs, severity severe, % (proportion of subjects) ([2]; OW s.c. 0.5 mg): 0% | AEs, severity severe, E (number of events) ([2]; OW s.c. 0.5 mg): 0 | AEs, severity severe, N (number of subjects) ([2]; OW s.c. 0.5 mg): 0 | Serious AEs, % (proportion of subjects) ([2]; OW s.c. 0.5 mg): 0% | Serious AEs, E (number of events) ([2]; OW s.c. 0.5 mg): 0 | Serious AEs, N (number of subjects) ([2]; OW s.c. 0.5 mg): 0 | AEs leading to withdrawal, % (proportion of subjects) ([2]; OW s.c. 1.0 mg): 0% | AEs leading to withdrawal, E (number of events) ([2]; OW s.c. 1.0 mg): 0 | AEs leading to withdrawal, N (number of subjects) ([2]; OW s.c. 1.0 mg): 0 | AEs, % (proportion of subjects) ([2]; OW s.c. 1.0 mg): 92% | AEs, E (number of events) ([2]; OW s.c. 1.0 mg): 58 | AEs, N (number of subjects) ([2]; OW s.c. 1.0 mg): 11 | AEs, outcome not recovered/not resolved, % (proportion of subjects) ([2]; OW s.c. 1.0 mg): 0% | AEs, outcome not recovered/not resolved, E (number of events) ([2]; OW s.c. 1.0 mg): 0 | AEs, outcome not recovered/not resolved, N (number of subjects) ([2]; OW s.c. 1.0 mg): 0 | AEs, outcome recovered/resolved, % (proportion of subjects) ([2]; OW s.c. 1.0 mg): 92% | AEs, outcome recovered/resolved, E (number of events) ([2]; OW s.c. 1.0 mg): 57 | AEs, outcome recovered/resolved, N (number of subjects) ([2]; OW s.c. 1.0 mg): 11 | AEs, outcome recovering/resolving, % (proportion of subjects) ([2]; OW s.c. 1.0 mg): 8% | AEs, outcome recovering/resolving, E (number of events) ([2]; OW s.c. 1.0 mg): 1 | AEs, outcome recovering/resolving, N (number of subjects) ([2]; OW s.c. 1.0 mg): 1 | AEs, severity mild, % (proportion of subjects) ([2]; OW s.c. 1.0 mg): 92% | AEs, severity mild, E (number of events) ([2]; OW s.c. 1.0 mg): 57 | AEs, severity mild, N (number of subjects) ([2]; OW s.c. 1.0 mg): 11 | AEs, severity moderate, % (proportion of subjects) ([2]; OW s.c. 1.0 mg): 8% | AEs, severity moderate, E (number of events) ([2]; OW s.c. 1.0 mg): 1 | AEs, severity moderate, N (number of subjects) ([2]; OW s.c. 1.0 mg): 1 | AEs, severity severe, % (proportion of subjects) ([2]; OW s.c. 1.0 mg): 0% | AEs, severity severe, E (number of events) ([2]; OW s.c. 1.0 mg): 0 | AEs, severity severe, N (number of subjects) ([2]; OW s.c. 1.0 mg): 0 | Serious AEs, % (proportion of subjects) ([2]; OW s.c. 1.0 mg): 0% | Serious AEs, E (number of events) ([2]; OW s.c. 1.0 mg): 0 | Serious AEs, N (number of subjects) ([2]; OW s.c. 1.0 mg): 0 | severity of gastrointestinal adverse events ([2]; OW s.c. 0.5 and 1.0 mg, none led to treatment discontinuation): mild | deaths ([2]; whole trial, OW s.c. 0.5 and 1.0 mg): no deaths | half-life (t½) [3]: ≈ 1 week
